Data as given in ChEMBL document CHEMBL1133105, “Antimalarial, antitrypanosomal, and antileishmanial activities and cytotoxicity of bis(9-amino-6-chloro-2-methoxyacridines): influence of the linker” (J Med Chem, 2000).

How the values were obtained:
[1] = test system: MRC5; experiment: In Vitro cytotoxicity on MRC-5 cells; type: functional; details: Homo sapiens
How it was run: (§1)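 MRC-5 human diploid embryonic lung cells seeded at 5 000/well, washed after 24 h, then given 2-fold drug dilutions (25, 12.5, 6.25, 3.13 µM) in RPMI + 5% FCS, final DMSO below 0.5%. Incubated 7 days at 37 °C, 5% CO2. MTT colorimetric read-out, scored as % reduction of absorbance at 540 nm versus untreated controls.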

[2] = test system: Leishmania infantum; experiment: In Vitro inhibition concentration against Amastigote form of Leishmania infantum
[3] = test system: Trypanosoma brucei; experiment: Percentage of activity against Trypanosoma brucei at 3.13 uM; type: functional
How it was run: (§2)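 Bloodstream-form T. brucei in HMI-9 medium, 10 000 parasites/well, exposed to 12.5, 6.25, 3.13 and 1.56 µM drug for 4 days. Read-out is % inhibition of parasite multiplication. Macrophage toxicity judged on mouse primary peritoneal macrophages.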

[4] = test system: Plasmodium falciparum; experiment: Parasite growth inhibition against Plasmodium falciparum W2; type: functional, organism-based
How it was run: (§3)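 Asynchronous cultures of each strain on human erythrocytes (0.5% parasitemia, 1% final hematocrit) were exposed to serially diluted drug for 24 h at 37 °C. Then 0.5 µCi [3H]hypoxanthine per well was added for 24 h. Incorporation was compared with a drug-free control on the same plate. IC50 was taken from the concentration-response curve as the mean of several independent experiments. DMSO was at most 0.1%.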

[5] = test system: MRC5; experiment: Cytotoxicity on MRC-5 cells at 3.13 uM; type: functional; details: Homo sapiens; how it was run: as §1
[6] = test system: Plasmodium falciparum; experiment: Parasite growth inhibition against Plasmodium falciparum FCM29; type: functional, organism-based; how it was run: as §3
[7] = test system: Leishmania infantum; experiment: Percentage of activity against Leishmania infantum at 12.5 uM Concentration; Toxic upon mouse primary peritoneal macrophages; type: functional, organism-based
How it was run: (§4)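 Starch-stimulated mouse peritoneal macrophages, 30 000/well, infected after 24 h with spleen-derived L. infantum amastigotes (10:1) together with 2-fold drug dilutions (12.5–1.56 µM). Incubated 7 days at 37 °C, 5% CO2. Wright-stained slides scored microscopically as % reduction of total parasite load or of infected macrophages. Uninfected treated cultures judged microscopically for macrophage toxicity.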

[8] = test system: Plasmodium falciparum; experiment: In vitro sensitivity for Plasmodium falciparum FcB1R; type: functional, organism-based
How it was run: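 Asynchronous P. falciparum cultures in human erythrocytes (0.5% parasitemia, 1% haematocrit) exposed to serially diluted drug for 24 h at 37 °C. [3H]hypoxanthine (0.5 µCi/well) then added for a further 24 h. Uptake compared with drug-free controls on the same plate. IC50 taken from the concentration–response curve, averaged over independent experiments. DMSO ≤0.1%.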

[9] = test system: Trypanosoma cruzi; experiment: Percentage of activity against Trypanosoma cruzi at 3.13 uM; type: functional
How it was run: (§5)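 Mouse peritoneal macrophages, 30 000/well, infected after 24 h with about 100 000 T. cruzi trypomastigotes per well plus 2-fold drug dilutions (12.5–1.56 µM). Incubated 4 days at 37 °C, 5% CO2. Methanol-fixed, Giemsa-stained and scored microscopically as % reduction of total parasite load (free trypomastigotes plus intracellular amastigotes) versus untreated controls.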

[10] = test system: Plasmodium falciparum; experiment: Growth inhibition against chloroquine-resistant Plasmodium falciparum K1; type: functional, organism-based; how it was run: as §3
[11] = test system: Trypanosoma brucei; experiment: Percentage of activity against Trypanosoma brucei at 1.56 uM; type: functional; how it was run: as §2
[12] = test system: Plasmodium falciparum; experiment: Growth inhibition of chloroquine-sensitive Plasmodium falciparum 3D7
[13] = test system: MRC5; experiment: Cytotoxicity on MRC-5 cells at 6.25 uM; type: functional; details: Homo sapiens; how it was run: as §1
[14] = test system: Plasmodium falciparum; experiment: Parasite growth inhibition against Plasmodium falciparum F32A; type: functional, organism-based; how it was run: as §3
[15] = test system: MRC5; experiment: Cytotoxicity on MRC-5 cells at 12.5 uM; type: functional; details: Homo sapiens; how it was run: as §1
[16] = test system: Trypanosoma brucei; experiment: Percentage of activity against Trypanosoma brucei at 6.25 uM; type: functional; how it was run: as §2
[17] = test system: Leishmania infantum; experiment: Percentage of activity against Leishmania infantum at 6.25 uM; Toxic upon mouse primary peritoneal macrophages; type: functional, organism-based; how it was run: as §4
[18] = test system: Plasmodium falciparum; experiment: Parasite growth inhibition against Plasmodium falciparum GP1; type: functional, organism-based; how it was run: as §3
[19] = test system: Leishmania infantum; experiment: Percentage of activity against Leishmania infantum at 3.13 uM; type: functional; how it was run: as §4
[20] = test system: Leishmania infantum; experiment: Percentage of activity against Leishmania infantum at 1.56 uM; type: functional; how it was run: as §4
[21] = test system: Trypanosoma cruzi; experiment: Percentage of activity against Trypanosoma cruzi at 1.56 uM; type: functional; how it was run: as §5
[22] = test system: Trypanosoma cruzi; experiment: Percentage of activity against Trypanosoma cruzi at 12.5 uM; Toxic upon mouse primary peritoneal macrophages; type: functional, organism-based; how it was run: as §5
[23] = test system: Trypanosoma cruzi; experiment: (§6) In Vitro evaluation for the percentage of activity towards Trypanosoma cruzi at 6.25 uM Concentration; Toxic upon mouse primary peritoneal macrophages; type: functional, organism-based; how it was run: as §5
[24] = test system: MRC5; experiment: Cytotoxicity on MRC-5 cells at 25 uM; type: functional; details: Homo sapiens; how it was run: as §1
[25] = test system: Plasmodium falciparum; experiment: Parasite growth inhibition against Plasmodium falciparum FCR3; type: functional, organism-based; how it was run: as §3
[26] = test system: Trypanosoma cruzi; experiment: (§7) In Vitro evaluation for the percentage of activity towards Trypanosoma cruzi at 3.13 uM Concentration; Toxic upon mouse primary peritoneal macrophages; type: functional, organism-based; how it was run: as §5
[27] = test system: Leishmania infantum; experiment: (§8) In Vitro evaluation for the percentage of activity towards Leishmania infantum at 1.56 uM Concentration; Toxic upon mouse primary peritoneal macrophages; type: functional, organism-based; how it was run: as §4
[28] = test system: Leishmania infantum; experiment: (§9) In Vitro evaluation for the percentage of activity towards Leishmania infantum at 3.13 uM Concentration; Toxic upon mouse primary peritoneal macrophages; type: functional, organism-based; how it was run: as §4
[29] = test system: Trypanosoma brucei; experiment: In Vitro evaluation for the percentage of activity towards Trypanosoma brucei at 3.13 uM Concentration; type: functional; how it was run: as §2
[30] = test system: Trypanosoma brucei; experiment: In Vitro inhibition concentration against Trypomastigote form of Trypanosoma brucei; type: functional, organism-based
How it was run: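 Bloodstream-form trypomastigotes were grown in HMI-9 medium. 10 000 parasites per well were incubated with drug at 12.5, 6.25, 3.13 and 1.56 µM for 4 days, and parasite multiplication was assessed.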

[31] = test system: Leishmania infantum; experiment: as §8; type: organism-based; how it was run: as §4
[32] = test system: Leishmania infantum; experiment: as §9; type: organism-based; how it was run: as §4
[33] = test system: Trypanosoma cruzi; experiment: In Vitro evaluation for the percentage of activity towards Trypanosoma cruzi at 12.5 uM Concentration; Toxic upon mouse primary peritoneal macrophages; type: organism-based; how it was run: as §5
[34] = test system: Leishmania infantum; experiment: In Vitro evaluation for the percentage of activity towards Leishmania infantum at 12.5 uM Concentration; Toxic upon mouse primary peritoneal macrophages; type: organism-based; how it was run: as §4
[35] = test system: Trypanosoma brucei; experiment: Percentage of activity against Trypanosoma brucei at 12.5 uM; type: functional; how it was run: as §2
[36] = test system: Leishmania infantum; experiment: In Vitro evaluation for the percentage of activity towards Leishmania infantum 6.25 uM Concentration; Toxic upon mouse primary peritoneal macrophages; type: organism-based; how it was run: as §4
[37] = test system: Trypanosoma cruzi; experiment: as §7; type: ADME, organism-based; how it was run: as §5
[38] = test system: Trypanosoma cruzi; experiment: In Vitro evaluation for the percentage of activity towards Trypanosoma cruzi at 1.56 uM Concentration; Toxic upon mouse primary peritoneal macrophages; type: functional; how it was run: as §5
[39] = test system: Trypanosoma cruzi; experiment: as §6; type: ADME, organism-based; how it was run: as §5

| Structure (SMILES) | CC50 [1] [nM] | Parasite growth inhibition [3] [%] | cytotoxicity at 3.13 µM [5] [%] | Cytotoxicity [7] | IC50 [8] [nM] | Percent inhibition of parasite multiplication [11] [%] | cytotoxicity at 6.25 µM [13] [%] | cytotoxicity at 12.5 µM [15] [%] | Inhibition of parasite multiplication [16] [%] | Cytotoxicity [17] | Parasite load reduction [21] [%] | Cytotoxicity [22] | Cytotoxicity [23] | cytotoxicity at 25 µM [24] [%] | further results |
| --- | --- | --- | --- | --- | --- | --- | --- | --- | --- | --- | --- | --- | --- | --- | --- |
| C[C@@H]1[C@H](O)[C@@H](C)/C=C/C=C/C=C/C=C/C=C/C=C/C=C/[C@H](O[C@@H]2O[C@H](C)[C@@H](O)[C@H](N)[C@@H]2O)C[C@@H]2O[C@](O)(C[C@@H](O)C[C@@H](O)[C@H](O)CC[C@@H](O)C[C@@H](O)CC(=O)O[C@H]1C)C[C@H](O)[C@H]2C(=O)O [AMPHOTERICIN B] | 25000 |  |  |  |  |  |  |  |  |  |  |  |  |  | IC50 [2]: 50 nM |
| COc1ccc2nc3cc(Cl)ccc3c(NCCCN(CCCNc3c4ccc(Cl)cc4nc4ccc(OC)cc34)C(=O)C(CC(C)C)NC(=O)OC(C)(C)C)c2c1 (stereo not given) |  | 100 | 42 | Toxic | 27 | 100 | 47 | 49 | 100 | Toxic | 40 | Toxic | Toxic | 55 | IC50 [4]: 15 nM; IC50 [6]: 13 nM; Reduction of T. cruzi parasite load [9]: 80%; IC50 [10]: 14 nM; IC50 [12]: 48 nM; IC50 [14]: 52 nM; IC50 [18]: 63 nM; Percent antileishmanial activity (reduction of parasite load) [19]: 95%; Antileishmanial activity (% reduction of parasite load) [20]: 90%; IC50 [25]: 17 nM |
| COc1ccc2nc3cc(Cl)ccc3c(NCCCN(CCCNc3c4ccc(Cl)cc4nc4ccc(OC)cc34)C(=O)CCN(C)C)c2c1 |  |  | 30 | Toxic | 39 | 100 | 39 | 40 | 100 | Toxic | 40 | Toxic | Toxic | 54 | Cytotoxicity [26]: Toxic; Cytotoxicity [27]: Toxic; Cytotoxicity [28]: Toxic; Cytotoxicity [29]: 100% |
| Nc1nc(N)nc(Nc2ccc([As]3SCC(CO)S3)cc2)n1 (stereo not given) [MELARSOPROL] | 12500 |  |  |  |  |  |  |  |  |  |  |  |  |  | IC50 [30]: 200 nM |
| COc1ccc2nc3cc(Cl)ccc3c(NCCCN(CCCNc3c4ccc(Cl)cc4nc4ccc(OC)cc34)C(=O)CCC(N)=O)c2c1 |  | 100 | 100 |  | 40 | 100 | 100 | 100 | 100 |  |  |  |  | 100 | Cytotoxicity [31]: Toxic; Cytotoxicity [32]: Toxic; Cytotoxicity [33]: Toxic; Cytotoxicity [34]: Toxic; Inhibition of parasite multiplication [35]: 100%; Cytotoxicity [36]: Toxic; Cytotoxicity [37]: Toxic; Cytotoxicity [38]: 95%; Cytotoxicity [39]: Toxic |
